The text below walks through data of the EternaBench riboswitch data.

The data set relates to MS2 coat protein. Nature of the data set: apparent Kd, MS2 coat protein; higher = weaker binding; RNA-MaP array. Put shortly:
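Designed RNAs were produced on an Illumina sequencing chip by transcription of sequenced DNA templates. Binding to fluorescently labeled MS2 coat protein (1.5 nM to 3 μM) was measured at room temperature with or without input ligand. The apparent Kd is the median of per-cluster binding-curve fits. Designs were excluded when measured on fewer than 10 clusters.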

The mark [1] stands for this setting: designed as: OFF switch for flavin mononucleotide, no ligand.
Where [2] appears, read: ligand present: flavin mononucleotide, designed as: OFF switch for flavin mononucleotide.
The mark [3] stands for this setting: designed as: ON switch for flavin mononucleotide, no ligand.
[4] abbreviates: ligand present: flavin mononucleotide, designed as: ON switch for flavin mononucleotide.
The mark [5] stands for this setting: designed as: OFF switch for tryptophan, no ligand.
[6] abbreviates: ligand present: tryptophan, designed as: OFF switch for tryptophan.
Where [7] appears, read: designed as: ON switch for theophylline, no ligand.
Setting [8] is: ligand present: theophylline, designed as: ON switch for theophylline.

Regarding “GAUUAAAAGAUAGGAUAUUUUGAAAUCGUCACAUGAGGAUCACCCAUGUAUGGCCUGGGCAAUCAAAAGAAGGAUCUUUCUGAU”, the apparent Kd (as a rule, a dissociation constant that holds for the conditions of the assay) runs as follows: under setting [1], 11.2 nM; under setting [2], 6.84 nM.

For “CCUCAACAUGAGGAUCACCCAUGUCAGGAUAUCUAGGAGACAUCACAUGCGUCCGAUGAGAGAAGGGACACAGU”, the “apparent Kd” value reads like this: under setting [1], 25.1 nM; under setting [2], 27.5 nM.

Regarding “GUCGCAUGAGGAUAUACAUGAGGAUCACCCAUGUAUCUACGCAUGGGAAGACACCAAUGUAGAAGGCAUCUCAA”, the “apparent Kd” value runs as follows: under setting [1], 64.2 nM; under setting [2], 21.5 nM.

Consider “GGGUUACUCUAUGAUACCAGUUCCAUGCCGAAACCUGUGUACAUGAGGAUCACCCAUGUGAACCCUUGGCAGCAUUAAUCAACUG”, for which the “apparent Kd” value amounted to 97.5 nM (designed as: OFF switch for theophylline, no ligand) and 258 nM (ligand present: theophylline, designed as: OFF switch for theophylline).

For the sequence “GCAAUUCUUGAGAAGGUCGUAGUGCGCAGACCAAAAGCACAUGAGGAUCACCCAUGUGAUCAAACGAAGGAUAUCACAGUAGAA”, the “apparent Kd” value under setting [1] came out at 51.9 nM and the “apparent Kd” value under setting [2] stood at 49.3 nM.

In the case of “ACGAGAGCCCAGAAGGACACGGGAUACUCACAAGCAUUCUGGACAUGAGGAUCACCCAUGUGUAUGUAGGAUAUGGGAGUUGCG”, the “apparent Kd” value under setting [3] was 31 nM and the “apparent Kd” value under setting [4] turned out to be 15.2 nM.

For the sequence “ACAACUGCAGGAUAUACGAGGGCCGAGGUAUCCGUCCUCGGACAUGAGGAUCACCCAUGUAGAAGGGCAACGAU”, the “apparent Kd” value is, setting by setting: under setting [1], 20.9 nM; under setting [2], 24.1 nM.

Consider “GCGUGAGCGACGUGUCUUCCACAUGAGGAUCACCCAUGUCGCAGAAGGACUUGAAUCGUAUUAAAGUAGGAUAUGCGUAGGACG”, for which the “apparent Kd” value reads like this: under setting [3], 38.3 nM; under setting [4], 29 nM.

As for “CAAAUGUGCACUCGUGAUACAUGAGGAUCACCCAUGUCAACUAAGGAUAUCUGGAAGUCACAUCGAGAGAAGGUAGCGUACCCU”, the “apparent Kd” value came to 10.5 nM under setting [1] and 9.44 nM under setting [2].

Consider “ACAGAACGAGGAUAUCCACUUUGAUACAUGAGGAUCACCCAUGUCCUGAAAGUGUUUCAGGGAGAAGGCGUACCUA”, for which, under setting [1], the “apparent Kd” value was 18 nM.

For “ACACCUCACGGAAUACAUGAGGAUCACCCAUGUUGGGAAGGAAGAAGGUUCCGUGUUGAUUGCUGAAAGGAUAUUCGUGACCCG”, the “apparent Kd” value reads like this: under setting [1], 190 nM; under setting [2], 153 nM.

With “UGGGAUAGCCAGAAGGUGGAAGCAACAACUGUCCAAGGAUAUGGUUGUUAUAAGGCAUCACACAUGAGGAUCACCCAUGUUAAU”, the “apparent Kd” value reads like this: under setting [3], 83.2 nM; under setting [4], 35.2 nM.

For the sequence “UGGGUUACCUCAGGAUAUCGCCUUGUACAUGAGGAUCACCCAUGUAGUAUCGGCCGUGUGUGCAUCGAGAAGGGAGUAACCUUC”, the “apparent Kd” value by setting is: under setting [1], 75.2 nM; under setting [2], 53.5 nM.

For “UGUACCUGUAUCUGGUCCAUAGUAUAACCUCGAGGACCGGUACGGCCGCCACUCGUCGGACCACAUGAGGAUCACCCAUGUACCG”, the “apparent Kd” value runs as follows: under setting [5], 11.6 nM; under setting [6], 12.7 nM.

Turning to “AAUACACAUGAGGAUCACCCAUGUAAGGAUAUCAAGCAUCAAACAUUAGAGUGAGGAGUGAGAAGGUACAUCAC”, the “apparent Kd” value was 20.1 nM under setting [1] and 16.3 nM under setting [2].

Regarding “UGAGAAGUAGGAUAUAAGUACACCUACAUGAGGAUCACCCAUGUACCUAACGUAGCCGAUUUAGAAGGACUGUCAA”, the “apparent Kd” value runs as follows: under setting [1], 58.7 nM; under setting [2], 35.5 nM.

In the case of “GUCGGUGCAGGAUAUCGAGGCGCCAACAUGAGGAUCACCCAUGUGUGUGAUCGGGUGCACCGAGAAGGGCACUUGC”, the “apparent Kd” value is 110 nM under setting [1] and 345 nM under setting [2].

Take “UAGCGACAUGAGGAUCACCCAUGUGAGGAUAUGAAGUCUAUAACACAAGCUAAUGAAGACAGAAGGCACAUGAG”: the “apparent Kd” value under setting [1] amounted to 66.8 nM and the “apparent Kd” value under setting [2] came out at 59.3 nM.

As for “CUCGUACAUGAGGAUCACCCAUGUCAGGAUAUUACUGUCGAGUCCAAAACUAGAAAGGUAAGAAGGGACACAUU”, the “apparent Kd” value came to 13.3 nM under setting [1] and 17.8 nM under setting [2].

Regarding “GUACCUCCUCAGAAGGCGCGUAGAGCCGGCACAUGAGGAUCACCCAUGUCGAGGCGAAAUGCAGGCGAGGAUAUGAAGGGUUUC”, the “apparent Kd” value under setting [3] was found to be 4.88 nM and the “apparent Kd” value under setting [4] stood at 4.92 nM.

For “AACUGUAAUACAAGAACAUGAGGAUCACCCAUGUGUCGCGCAGAGGAUAUACUGGUUCGCUGUCCGUAGAAGGCUGAGCACAUG”, the “apparent Kd” value was found to be 33.9 nM under setting [3] and 23.9 nM under setting [4].

As for “CGACAUAACCGAGGAUAUCGCUGACGUAAGCACAUGAGGAUCACCCAUGUGAGUGAGAGUGAGUACGAGAAGGCGGAAUUAAGG”, the “apparent Kd” value under setting [3] was found to be 53.3 nM and the “apparent Kd” value under setting [4] is 16.5 nM.

Take “UCACAUGAGGAUCACCCAUGUAAAUCACACGACGGUGCUGUCAAGGAUAUGUUACGCUCAGGGCUACAGAAGGUGAUGGUCAAG”: the “apparent Kd” value runs as follows: under setting [3], 52.7 nM; under setting [4], 25.2 nM.

Consider “CAAGGGAAUACAGGAUAUUGCUGGAGUUGGGCGAGACAUGAGGAUCACCCAUGUUAUGCUAUAGUCAAGAAGGGUAUCUCGAGG”, for which the “apparent Kd” value was 18.5 nM under setting [1] and 13 nM under setting [2].

With “GAAAUACAUGAGGAUCACCCAUGUCAGGAUAUCGGUGAGAAAGAGCAUCUCUGCGGCCCGAGAAGGGACACAGG”, the “apparent Kd” value reads like this: under setting [1], 64.5 nM; under setting [2], 51.8 nM.

As to “AUAAAGGAAGGAUAUACAUGAGGAUCACCCAUGUUGAAAUACAGAAAAGGAGAAACAAGUAGAAGGACCGAUGU”, the “apparent Kd” value under setting [1] is 14.2 nM and the “apparent Kd” value under setting [2] worked out at 11.6 nM.

With “GAUAAAGCAGGAUAUACAUACCGGCCAUGACUAAAAGAAGGACAUGAGGAUCACCCAUGUAGAAGGGCUUAAAA”, the “apparent Kd” value by setting is: under setting [1], 15.7 nM; under setting [2], 30.5 nM.

Regarding “CAUGUGUAAGGAUAUGCGUCGAUAUCAACUAACUAUAUGAUGCAGAAGGUACAUGAGGAUCACCCAUGUGAACU”, the “apparent Kd” value reads like this: under setting [1], 30.3 nM; under setting [2], 118 nM.

On to “CCUGGACAUGAGGAUCACCCAUGUGAGGAUACCAGAUAUCCUGAUAUCCCUUGGCAGCCUCAUUACUUCGCAUUACCGAAACUUC”, for which the “apparent Kd” value reads like this: under setting [7], 103 nM; under setting [8], 249 nM.

With “CCAUGAAGCGAGGAUAUUCUCACUGCCAAGUUGGAAGAAGGCGCUACAUGAGGAUCACCCAUGUAGUCAGUCCG”, the “apparent Kd” value reads like this: under setting [1], 5.07 nM; under setting [2], 5.32 nM.

For “CCGCGACAUGAGGAUCACCCAUGUGAUUUGACCUCCGGCACGAGAAGGUUCCGACCAAACGGCCGAAAGGAUAUCGUCCCAGAG”, the “apparent Kd” value came out at 64.1 nM under setting [3] and 38.6 nM under setting [4].

Consider “GACGGGCCUAUUGAUACCAGACCUAGUGACAACAUGAGGAUCACCCAUGUGACGGCAAAAGUCCCUUGGCAGCAAGUAGAAAUAA”, for which the “apparent Kd” value runs as follows: under setting [7], 12.6 nM; under setting [8], 12.3 nM.

Consider “UCAUGAAAGUCAGGAUAUGGCCACAUGAGGAUCACCCAUGUUUGCUUUAUCGAGCGAAACUGAGACCAGAAGGGACGGACAUUC”, for which the “apparent Kd” value is, setting by setting: under setting [3], 20.8 nM; under setting [4], 11.1 nM.

Take “GUACCGUAAACGGCCGCCACUGACAUGAGGAUCACCCAUGUGCUGGUGGUGCACAACCUCAGGUUCAGGACCGGGUUUCCGAGCU”: the “apparent Kd” value is, setting by setting: under setting [5], 25.1 nM; under setting [6], 55 nM.

As for “UAGUAACAUGAGGAUCACCCAUGUGAGGAUAUCUGGCUAGGCUAAAGCAGAGAAACCAAGAGAAGGCACGGGAU”, the “apparent Kd” value worked out at 19.4 nM under setting [1] and 20.8 nM under setting [2].

As to “AUGAAAAGUACAGGAUAUAUAUAAACACAAAACGGACAUGAGGAUCACCCAUGUUGACGUUGUCAAUAGAAGGGUACCAACACA”, the “apparent Kd” value is, setting by setting: under setting [3], 26.1 nM; under setting [4], 10.7 nM.

With “AAGAACAUGAGGAUCACCCAUGUGAUCGUUCGAGGACCGGUACGGCCGCCACUCGGACCUGUGUCCAGGCACGGGCCGACGCGAC”, the “apparent Kd” value stood at 77.8 nM (designed as: ON switch for tryptophan, no ligand) and 38.2 nM (ligand present: tryptophan, designed as: ON switch for tryptophan).

With “UCGAGUGGGCAGAAGGUGUCGGACUAUACAUGAGGAUCACCCAUGUGGAAACCUCCCGGUUUGAACAAGGAUAUGCCUCGUAAA”, the “apparent Kd” value runs as follows: under setting [3], 95.6 nM; under setting [4], 71.4 nM.

Consider “UAUCGGGCAGGAUAUACAUGCGAUUACACUCUUCGGAAAGUACAUGAGGAUCACCCAUGUAGAAGGGCCAAGUG”, for which the “apparent Kd” value runs as follows: under setting [1], 10.4 nM; under setting [2], 11 nM.

With “ACAAGGAGUCAAGGAUAUGAUAGAAGUUACACAUGAGGAUCACCCAUGUUUCUCCGGUGUCAGAAUCAGAAGGUGAGUAUGCAU”, the “apparent Kd” value worked out at 85.2 nM under setting [1] and 74.7 nM under setting [2].

In the case of “CCAUGUAAUGUAAGGAUAUUCCAGGUAAUUACUUUGAAGAAGGUACAUGAGGAUCACCCAUGUGGAAACGAAUG”, the “apparent Kd” value is, setting by setting: under setting [1], 18.6 nM; under setting [2], 64.5 nM.

In the case of “GCCCUGUGACUAGGAUAUGCCGGGAAACACAUCGCAGAAGGAGUCCACUCAUGUCGACAUGAGGAUCACCCAUGUACCAGGGUU”, the “apparent Kd” value reads like this: under setting [1], 40.6 nM; under setting [2], 29.9 nM.

On to “AAUAGAGAGCAGAAGGCCCUAGUUAUCGGCAUGGGAGGAUAUGCACCAGAUAAUAACAUGAGGAUCACCCAUGUUGAAUAAGAA”, for which the “apparent Kd” value turned out to be 19.4 nM under setting [3] and 6.46 nM under setting [4].

As to “GACAAAAUGGUAGGAUAUGCUUGGUCUUGAUCAGCAGAAGGACCACAUGAGGAUCACCCAUGUGCAGUGAUUCUGGGAGCUCGC”, the “apparent Kd” value turned out to be 55.2 nM under setting [1] and 93.3 nM under setting [2].

With “CUCUUGGCCGCAGUACGUUUAUAGACCUAUCGAGGACCGGUACGGCCGCCACUCGGUUAGUCACAUGAGGAUCACCCAUGUGUCC”, the “apparent Kd” value under setting [5] was 17.7 nM and the “apparent Kd” value under setting [6] came to 29.9 nM.

Turning to “UGGGUCCGAUCAGGAUAUUAGCUACCGGAGUAUGACUGGUACUACAUGAGGAUCACCCAUGUUGCUAAGAAGGGAUGAACUGAA”, the “apparent Kd” value runs as follows: under setting [3], 97.4 nM; under setting [4], 26.6 nM.

As to “GCGAAGCGAGGAUAUUAAUCCGUACACAUGAGGAUCACCCAUGUGAAUCAAUCAUGUGGUUAAGAAGGCGCGUGGG”, the “apparent Kd” value runs as follows: under setting [1], 541 nM; under setting [2], 73.2 nM.
